Reference: ChEMBL document CHEMBL1138290 (J Med Chem, 2007)

How the values were obtained:
[1] = Cell cycle arrest in KB/HeLa cells assessed as accumulation at S phase at 10 nM after 24 hrs by flow cytometric analysis; format: functional, cell-based; conditions: Homo sapiens
Procedure, shortened: (§1)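 Subconfluent KB/HeLa cells exposed to a range of compound concentrations for 24 h. Cell cycle phase distribution determined by flow cytometry. Experiments run at least in duplicate (n = 2).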

RKO [2] = test: Cytotoxicity against human RKO cells with ectopic-inducible expression of p27kip1 after 48 hrs by XTT assay; format: functional, cell-based
Procedure, shortened: (§2)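 XTT proliferation assay with 48 h incubation with test compound. Each experiment run at least in duplicate (n = 2). IC50 calculated by nonlinear regression of dose-response curves.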

[3] = Cell cycle arrest in KB/HeLa cells assessed as accumulation at G1 phase at 316 nM after 24 hrs by flow cytometric analysis; format: functional, cell-based; conditions: Homo sapiens; procedure, shortened: as §1
P388 [4] = test: Antiproliferative activity against mouse adriamycin-resistant P388 cells after 48 hrs by XTT assay; format: functional, cell-based; conditions: P388, 48 h; procedure, shortened: as §2
[5] = Cell cycle arrest in KB/HeLa cells assessed as accumulation at G1 phase at 3.16 nM after 24 hrs by flow cytometric analysis; format: functional, cell-based; conditions: Homo sapiens; procedure, shortened: as §1
[6] = Cell cycle arrest in KB/HeLa cells assessed as accumulation at G1 phase at 31.6 nM after 24 hrs by flow cytometric analysis; format: functional, cell-based; conditions: Homo sapiens; procedure, shortened: as §1
[7] = Cell cycle arrest in KB/HeLa cells assessed as accumulation at G1 phase at 1 nM after 24 hrs by flow cytometric analysis; format: functional, cell-based; conditions: Homo sapiens; procedure, shortened: as §1
[8] = Cell cycle arrest in KB/HeLa cells assessed as accumulation at G2M phase at 0.3 nM after 24 hrs by flow cytometric analysis; format: functional, cell-based; conditions: Homo sapiens; procedure, shortened: as §1
Tubulin [9] = test: Displacement of [3H]colchicine from biotinylated tubulin by scintillation proximity assay; format: protein-complex assay, Homo sapiens
[10] = Cell cycle arrest in KB/HeLa cells assessed as accumulation at G2M phase at 1000 nM after 24 hrs by flow cytometric analysis; format: functional, cell-based; conditions: Homo sapiens; procedure, shortened: as §1
[11] = Cell cycle arrest in KB/HeLa cells assessed as accumulation at G2M phase at 10 nM after 24 hrs by flow cytometric analysis; format: functional, cell-based; conditions: Homo sapiens; procedure, shortened: as §1
SK-OV-3 = test: Cytotoxicity against human SKOV3 cells after 48 hrs by XTT assay; format: functional, cell-based; conditions: SK-OV-3, 48 h; procedure, shortened: as §2
[12] = Cytotoxicity against human KB/HeLa cells after 48 hrs by XTT assay; format: functional, cell-based; procedure, shortened: as §2
[13] = Cell cycle arrest in KB/HeLa cells assessed as accumulation at S phase at 1000 nM after 24 hrs by flow cytometric analysis; format: functional, cell-based; conditions: Homo sapiens; procedure, shortened: as §1
[14] = Cell cycle arrest in KB/HeLa cells assessed as accumulation at G1 phase at 1000 nM after 24 hrs by flow cytometric analysis; format: functional, cell-based; conditions: Homo sapiens; procedure, shortened: as §1
[15] = Cell cycle arrest in KB/HeLa cells assessed as accumulation at S phase at 100 nM after 24 hrs by flow cytometric analysis; format: functional, cell-based; conditions: Homo sapiens; procedure, shortened: as §1
L1210 [16] = test: Antiproliferative activity against mouse L1210 cells after 48 hrs by XTT assay; format: functional, cell-based; conditions: L1210, 48 h; procedure, shortened: as §2
[17] = Cell cycle arrest in KB/HeLa cells assessed as accumulation at S phase at 3.16 nM after 24 hrs by flow cytometric analysis; format: functional, cell-based; conditions: Homo sapiens; procedure, shortened: as §1
[18] = Cell cycle arrest in KB/HeLa cells assessed as accumulation at G2M phase at 0.1 nM after 24 hrs by flow cytometric analysis; format: functional, cell-based; conditions: Homo sapiens; procedure, shortened: as §1
[19] = Cell cycle arrest in KB/HeLa cells assessed as accumulation at S phase at 0.1 nM after 24 hrs by flow cytometric analysis; format: functional, cell-based; conditions: Homo sapiens; procedure, shortened: as §1
[20] = Cell cycle arrest in KB/HeLa cells assessed as accumulation at G2M phase at 31.6 nM after 24 hrs by flow cytometric analysis; format: functional, cell-based; conditions: Homo sapiens; procedure, shortened: as §1
[21] = Cell cycle arrest in KB/HeLa cells assessed as accumulation at G2M phase at 3.16 nM after 24 hrs by flow cytometric analysis; format: functional, cell-based; conditions: Homo sapiens
SF-268 = test: Cytotoxicity against human SF268 cells after 48 hrs by XTT assay; format: functional, cell-based; conditions: SF-268, 48 h; procedure, shortened: as §2
[22] = Cell cycle arrest in KB/HeLa cells assessed as accumulation at G2/M phase after 24 hrs by flow cytometric analysis; format: functional, cell-based; conditions: Homo sapiens; procedure, shortened: as §1
RKO [23] = test: Cytotoxicity against human RKO cells after 48 hrs by XTT assay; format: functional, cell-based; procedure, shortened: as §2
Tubulin [24] = molecular target: Tubulin (Sus scrofa, UniProt P02554+P02550); test: Inhibition of porcine brain tubulin polymerization
P388 [25] = test: Antiproliferative activity against mouse P388 cells after 48 hrs by XTT assay; format: functional, cell-based; conditions: P388, 48 h; procedure, shortened: as §2
[26] = Cell cycle arrest in KB/HeLa cells assessed as accumulation at S phase at 1 nM after 24 hrs by flow cytometric analysis; format: functional, cell-based; conditions: Homo sapiens; procedure, shortened: as §1
[27] = Cell cycle arrest in KB/HeLa cells assessed as accumulation at S phase at 31.6 nM after 24 hrs by flow cytometric analysis; format: functional, cell-based; conditions: Homo sapiens; procedure, shortened: as §1
L1210 [28] = test: Antiproliferative activity against mouse vincristine-resistant L1210 cells after 48 hrs by XTT assay; format: functional, cell-based; conditions: L1210, 48 h; procedure, shortened: as §2
[29] = Antiproliferative activity against rat L12 cells after 48 hrs by XTT assay; format: functional, cell-based
[30] = Cell cycle arrest in KB/HeLa cells assessed as accumulation at G2M phase at 100 nM after 24 hrs by flow cytometric analysis; format: functional, cell-based; conditions: Homo sapiens; procedure, shortened: as §1
NCI-H460 = test: Cytotoxicity against human NCI-H460 cells after 48 hrs by XTT assay; format: functional, cell-based; conditions: NCI-H460, 48 h; procedure, shortened: as §2
[31] = Cell cycle arrest in KB/HeLa cells assessed as accumulation at G1 phase at 0.3 nM after 24 hrs by flow cytometric analysis; format: functional, cell-based; conditions: Homo sapiens; procedure, shortened: as §1
[32] = Cell cycle arrest in KB/HeLa cells assessed as accumulation at G2M phase at 1 nM after 24 hrs by flow cytometric analysis; format: functional, cell-based; conditions: Homo sapiens; procedure, shortened: as §1
[33] = Cell cycle arrest in KB/HeLa cells assessed as accumulation at G1 phase at 10 nM after 24 hrs by flow cytometric analysis; format: functional, cell-based; conditions: Homo sapiens; procedure, shortened: as §1
[34] = Antiproliferative activity against rat multidrug-resistant L12 cells after 48 hrs by XTT assay; format: functional, cell-based; conditions: L1.2, 48 h; procedure, shortened: as §2
[35] = Cell cycle arrest in KB/HeLa cells assessed as accumulation at G2M phase at 316 nM after 24 hrs by flow cytometric analysis; format: functional, cell-based; conditions: Homo sapiens; procedure, shortened: as §1
[36] = Cell cycle arrest in KB/HeLa cells assessed as accumulation at G1 phase at 0.1 nM after 24 hrs by flow cytometric analysis; format: functional, cell-based; conditions: Homo sapiens; procedure, shortened: as §1
[37] = Cell cycle arrest in KB/HeLa cells assessed as accumulation at S phase at 316 nM after 24 hrs by flow cytometric analysis; format: functional, cell-based; conditions: Homo sapiens; procedure, shortened: as §1
K562 = test: Antiproliferative activity against human K562 cells after 48 hrs; format: functional, cell-based; conditions: K562, 48 h
Procedure, shortened: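 Growth of K562 cells measured by counting cells with a hemocytometer after 48 h (2 days) of drug treatment. IC50 is the mean of at least three independent determinations.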

[38] = Cell cycle arrest in KB/HeLa cells assessed as accumulation at G1 phase at 100 nM after 24 hrs by flow cytometric analysis; format: functional, cell-based; conditions: Homo sapiens; procedure, shortened: as §1
[39] = Cell cycle arrest in KB/HeLa cells assessed as accumulation at S phase at 0.3 nM after 24 hrs by flow cytometric analysis; format: functional, cell-based; conditions: Homo sapiens; procedure, shortened: as §1

In the case of `COc1ccc(S(=O)(=O)Oc2c3ccccc3cc3ccccc23)cc1`, the Activity [1] is reported as 25.5%, the IC50 (RKO [2]) is reported as > 9000 nM and the Activity [3] is reported as 0.8%. It also gave an IC50 (P388 [4]) of 270 nM, an Activity [5] of 62.7% and an Activity [6] of 61.8%. It also gave an Activity [7] of 62.1%, an Activity [8] of 12.4% and an IC50 (Tubulin [9]) of 560 nM. It also gave an Activity [10] of 90.5%, an Activity [11] of 12.6% and an IC50 (SK-OV-3) of 250 nM. The IC50 [12] was 370 nM, the Activity [13] was 8.4% and the Activity [14] was 1.1%. It also gave an Activity [15] of 31%, an IC50 (L1210 [16]) of 540 nM and an Activity [17] of 26%. It also gave an Activity [18] of 11.9%, an Activity [19] of 26.7% and an Activity [20] of 11.4%. It also gave an Activity [21] of 11.4%, an IC50 (SF-268) of 340 nM and an EC50 [22] of 135 nM. The IC50 (RKO [23]) was 280 nM, the IC50 (Tubulin [24]) was 1200 nM and the IC50 (P388 [25]) was 380 nM. It also gave an Activity [26] of 26.2%, an Activity [27] of 26.8% and an IC50 (L1210 [28]) of 460 nM. The IC50 [29] was 440 nM, the Activity [30] was 12.6% and the IC50 (NCI-H460) was 640 nM. It also gave an Activity [31] of 61.6%, an Activity [32] of 11.7% and an Activity [33] of 61.8%. The IC50 [34] was 360 nM, the Activity [35] was 94.4% and the Activity [36] was 61.4%. For the same compound, the Activity [37] was 4.8%, the IC50 (K562) was 90 nM and the Activity [38] was 56.4%. For the same compound, the Activity [39] was 26%.
For `CC[C@]1(O)C[C@@H]2CN(CCc3c([nH]c4ccccc34)[C@@](C(=O)OC)(c3cc4c(cc3OC)N(C)[C@H]3[C@@](O)(C(N)=O)[C@H](O)[C@]5(CC)C=CCN6CC[C@]43[C@@H]65)C2)C1` [VINDESINE], the IC50 (L1210 [28]) was > 5000 nM, the IC50 [29] was 1 nM and the IC50 [34] was 260 nM.
With `COc1cc2c(c(OC)c1OC)-c1ccc(OC)c(=O)cc1[C@@H](NC(C)=O)CC2` [COLCHICINE] the Activity [1] was 35.7%, the IC50 (RKO [2]) was > 14000 nM and the Activity [3] was 0.3%. The Activity [5] was 64.3%, the Activity [6] was 0.5% and the Activity [7] was 64.7%. For the same compound, the Activity [8] was 10.1%, the Activity [11] was 32.1% and the IC50 [12] was 30 nM. The Activity [15] was 5.1%, the Activity [17] was 25.1% and the Activity [20] was 87.6%. The EC50 [22] was 14 nM, the Activity [26] was 25.4% and the Activity [27] was 11.9%. It also gave an Activity [30] of 94.7%, an Activity [31] of 63.3% and an Activity [32] of 10%. The Activity [33] was 32.2%, the Activity [35] was 94.5% and the Activity [37] was 5.2%. For the same compound, the Activity [38] was 0.3% and the Activity [39] was 26.6%.
In the case of `CC(=O)O[C@H]1C(=O)[C@@]2(C)[C@H]([C@H](OC(=O)c3ccccc3)[C@]3(O)C[C@H](OC(=O)[C@H](O)[C@@H](NC(=O)c4ccccc4)c4ccccc4)C(C)=C1C3(C)C)[C@]1(OC(C)=O)CO[C@@H]1C[C@@H]2O` [PACLITAXEL], the Activity [1] is reported as 26.6%, the IC50 (RKO [2]) is reported as > 3000 nM and the Activity [3] is reported as 0.3%. For the same compound, the IC50 (P388 [4]) was > 5000 nM, the Activity [5] was 63.6% and the Activity [6] was 31.1%. For the same compound, the Activity [7] was 63.2%, the Activity [11] was 8.5% and the IC50 [12] was 10 nM. It also gave an Activity [15] of 11%, an Activity [17] of 27% and an Activity [20] of 19%. It also gave an Activity [21] of 9.4%, an EC50 [22] of 49 nM and an Activity [26] of 26.7%. For the same compound, the Activity [27] was 49.9%, the IC50 (L1210 [28]) was > 5000 nM and the Activity [30] was 87.8%. For the same compound, the Activity [32] was 10.1%, the Activity [33] was 64.8% and the IC50 [34] was 400 nM. The Activity [35] was 90.8%, the Activity [37] was 8.9% and the Activity [38] was 1.2%.
